VIM-2 inh = blocks Pseudomonas aeruginosa VIM-2 metallo-beta-lactamase | AID 1527 | actives 0.89% (n = 290,000) | purified VIM-2, nitrocefin hydrolysis, epi-absorbance fluorescence | inhibition, % at 5.6 µM;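 active means inhibition above the mean of all tested compounds plus 3 SD, cutoff set per screening run, cut at about 7.5% in these data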;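 further: red hydrolysis product quenches plate fluorescence so inhibitors raise well fluorescence; 0% = enzyme with DMSO and 100% = DMSO without enzyme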
PKA-R1A act = activators of PKA-R1A complex | P00514+P68181 | AID 504707 | actives 0.083% (n = 340,000) | activation, % at 11.4 µM | PKA-R1A dissociation, Cy5-IP20 fluorescence polarization; scaled: DMSO 0%, 113 µM cGMP 100%;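 active means percent activation above the mean of all tested compounds plus 3 SD, cut at about 19% in these data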;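 further: higher means more PKAc released from R1A so a rise in polarization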
PKA-R2B act = activators of human PKA-R2B complex. PKA-R2B holoenzyme dissociation, Cy5-IP20 fluorescence polarization; R2B truncated from residue 108, S112A mutant; 0% DMSO only, 100% 113 µM cGMP. activation, % at 11.4 µM. actives 0.079% (n = 340,000). P22694+P31323;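 active means activation above a cutoff set at the mean over all compounds plus 3 SD, cut at about 18% in these data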;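 further: higher means more holoenzyme dissociation and a rise in polarization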
Target sequence (P31323 whole entry, looked up, other chains not shown, the tested form may be a part): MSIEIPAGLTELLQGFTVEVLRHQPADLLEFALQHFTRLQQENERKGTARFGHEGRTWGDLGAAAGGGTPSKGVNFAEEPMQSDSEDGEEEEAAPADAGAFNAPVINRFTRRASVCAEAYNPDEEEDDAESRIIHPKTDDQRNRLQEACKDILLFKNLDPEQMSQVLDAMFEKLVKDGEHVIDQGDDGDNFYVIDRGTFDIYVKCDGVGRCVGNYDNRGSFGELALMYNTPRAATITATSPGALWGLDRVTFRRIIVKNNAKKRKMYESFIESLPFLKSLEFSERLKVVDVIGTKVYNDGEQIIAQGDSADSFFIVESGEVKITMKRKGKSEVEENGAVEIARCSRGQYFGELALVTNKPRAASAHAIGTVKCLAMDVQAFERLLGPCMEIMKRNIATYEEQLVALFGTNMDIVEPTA
MsrA act = bovine methionine sulfoxide reductase A activation | purified bovine MsrA, absorbance read-out | activation, % at 10.6 µM | actives 0.3% (n = 360,000); in the data active means activation above about 7.5%;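 further: 0% = vehicle and 100% = reference activator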
IMP-1 inh = blocks Pseudomonas aeruginosa IMP-1 metallo-beta-lactamase; purified IMP-1, nitrocefin hydrolysis, epi-absorbance fluorescence; inhibition, % at 5.6 µM; actives 0.45% (n = 290,000); AID 1556;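 active means inhibition above the mean plus 3 SD of all compounds in the same screening run, cut at about 4.5% in these data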;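 further: 0% = IMP-1 with DMSO and 100% = DMSO wells lacking enzyme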
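Assay system: purified IMP-1; Quantity: IMP-1 0.2 nM before substrate addition; Medium: HEPES buffer pH 7.1 with ZnSO4 and Brij 35; Incubation: 15 min enzyme–compound preincubation, then 25 min nitrocefin reaction, 25 °C; Signal: fluorescence quenching readout, ex 480/em 530 nm; Controls: DMSO with and without IMP-1; Repeats: singlicate testing.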
MsrA inhibitor = bovine MsrA inhibition. AID 651718. inhibition, % at 15.5 µM. purified bovine MsrA, absorbance read-out. actives 0.75% (n = 360,000);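 further: 0% = vehicle wells with enzyme and 100% = reference inhibitor wells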
MsrA conf = bovine MsrA inhibition, confirmed; shares compounds with MsrA inhibitor; actives 41% (n = 2,300); purified bovine MsrA, absorbance read-out; inhibition, % at 15.5 µM; AID 651822;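 further: coupled to thioredoxin reductase with NADPH and selenocystamine and DMSO as substrate; 0% = vehicle only and 100% = full effect of reference inhibitor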
The depositor's hits bear a star; / = no result given. The list is not random: actives were taken first. Their share in the collection is about 2.1%. Unless noted, no stated cut-off is given here; in the data, active means inhibition above about 4.5%; inactive means the rest.

SMILES	VIM-2 inh	PKA-R1A act	PKA-R2B act	MsrA act	IMP-1 inh	MsrA inhibitor	MsrA conf
CCOC(=O)C1=CCN(S(=O)(=O)c2ccccc2C(=O)OC)C1c1ccc(Cl)cc1 (stereo unspecified)	/	/	/	0	/	1	/
Oc1ccc(/C=N/N=C/c2ccc(O)cc2)cc1	-6	-8	-2	-12	-5	5.3*	5.5*
O=C(NCCN1C(=O)S/C(=C\c2ccccc2F)C1=O)C1=COCCO1	/	-3	-4	-5	/	4.8*	2
CCCCSc1nc2sc3c(c2c(=O)[nH]1)CCC3	-3	-10	0	-10	-3	-1	/
COCCCNC(=O)CCn1c(=O)c2ccccc2n(Cc2cccc([N+](=O)[O-])c2)c1=O	1	-10	-6	-4	-2	2	/
CC1(C(=O)NCc2ccccc2)CN(S(C)(=O)=O)CC(=O)N1Cc1cccc(F)c1 (stereo unspecified)	/	/	/	/	/	-1	/
COc1ccc(/C=N/N2C(=N)SCC2=O)cc1	-2	4	-6	-3	-1	6.3*	4
S=c1[nH]nc(CSCc2ccccc2Cl)n1C1CCCCC1	0	-3	-7	-8	-2	-1	/
CCC(C(=O)NCCC1=CCCCC1)n1nc(C)c2c(C)n(-c3ccccc3)nc2c1=O (stereo unspecified)	-2	-1	2	0	-4	-1	/
Cc1nonc1C1CCCN1Cc1cn[nH]c1-c1ccc(-c2ccccc2)cc1 (stereo unspecified)	-2	-1	-12	-5	-2	29*	22*
CS(=O)(=O)Nc1cccc(-c2cn3c(n2)SCC3)c1	-1	-9	-5	-10	-2	1	/
CN(C)c1ccc(-c2nc3ccccc3c(=O)[nH]2)cc1	0	4	2	-14	0	6.0*	4
CC1CCCC(C)N1C(=O)CSc1nnc(-c2ccco2)n1C (stereo unspecified)	/	4	-1	-9	/	0	/
O=C(Nc1ccc(Cl)c(-c2nc3ccccc3[nH]2)c1)c1ccc2c(c1)OCO2	-2	-2	2	-2	-2	0	/
CC(C)c1c(C(=O)N/N=C/c2ccco2)nnn1-c1nonc1N	-3	-2	-1	-3	-2	3	/
N#C/C(=C(/O)COC(=O)c1ccc(O)cc1)c1nc2ccccc2[nH]1	0	-6	-7	-5	0	0	/
CCc1ccc(S(=O)(=O)/N=C2\C=C(Nc3cccc(C(=O)O)c3)C(=O)c3ccccc32)cc1	-3	-18	-3	1	-7	52*	53*
CC1C(=O)N(Cc2cn(CCC3OCCO3)nn2)CCS(=O)(=O)N1Cc1ccc(-c2ccncc2)cc1 (stereo unspecified)	/	2	-6	-2	/	-1	/
CCc1sc(C(=O)N2CCN(C(=O)c3ccccc3)CC2)cc1C	/	-5	-1	-4	/	0	/
Cc1cccc(/C=N\Nc2cn[nH]c(=O)c2Cl)c1	-1	-19	-6	-4	-2	8.1*	5.0*
O=C(O)c1ccc(N/N=C/c2cccc(F)c2)cc1	1	9	9	-2	-2	6.8*	6.7*
NC(=O)NC(=O)C(c1ccccc1)N1CCN(S(=O)(=O)c2ccc(Br)s2)CC1 (stereo unspecified)	/	-4	2	-2	/	0	/
NC(=O)c1cnn2c(C(F)(F)F)cc(-c3ccccc3)nc12	1	4	7	-1	-2	2	/
Cc1cc(/C=C(\C#N)C(=O)N2CCCCC2)cc(C)c1O	-3	0	6	-5	-3	4.8*	3
Cc1ccc(N/N=C/c2c(C)c(C#N)c(=O)n(C)c2O)cc1C	1	3	10	-3	1	5.9*	6.6*
SMILES	VIM-2 inh	PKA-R1A act	PKA-R2B act	MsrA act	IMP-1 inh	MsrA inhibitor	MsrA conf
CN(C)c1ccc(/C=N/NC(=O)CNC(=O)/C=C/c2ccco2)cc1	-1	1	-2	-7	-1	6.7*	7.1*
Cc1ccc(/C=N\Nc2nc3ccc(Cl)cc3[nH]2)o1	-6	2	10	0	-4	4.7*	4
CC(=O)c1ccc(N2CCN(C(=O)c3ccc(C(=O)c4ccccc4)cc3)CC2)cc1	/	3	4	-1	/	0	/
COc1ccc(-c2nnc(-c3cccs3)o2)cc1OC	-2	5	-4	-8	-2	5.3*	1
COc1cc(C(=O)OCC(=O)N2CCC(C)CC2)cc2c1OCCO2	/	-3	-1	-2	/	0	/
C=CCn1c(C(c2ccccc2)c2ccccc2)n[nH]c1=S	-6	-7	-1	-2	-2	-1	/
Cc1ccc2oc(=O)c3cnn(CC(=O)N(CCN(C)C)Cc4ccco4)c3c2c1	-1	-4	5	-2	-2	-1	/
Nc1nc2nccc(-c3ccc(Cl)cc3)n2n1	-1	-2	-5	-5	-2	5.2*	2
CCCCc1cc(=O)oc2cc(C)cc(OC(C)C(=O)NCc3ccccn3)c12 (stereo unspecified)	-2	-4	1	-3	-4	6.4*	0
CCCN(C(=O)COC(=O)c1nc2nccc(C)n2n1)C1CCS(=O)(=O)C1 (stereo unspecified)	/	-6	-6	-1	/	-1	/
Nc1c([N+](=O)[O-])c(=O)oc2ccccc12	-4	-15	1	-5	-3	5.9*	2
CN(C)CCCN1C(=O)C(=O)/C(=C(/O)c2ccncc2)C1c1cccnc1 (stereo unspecified)	-3	1	-6	-1	-3	6.6*	2
CCCCCCN1C[C@@H](O)[C@H](n2cc(-c3ccc(F)cc3)nn2)C[C@@H]1c1ccc(C)cc1	/	-6	0	-1	/	-2	/
COc1ccc(Nc2cc(C)nc3ncnn23)c(OC)c1	6	-7	-13	0	-2	-1	/
CCn1c(=NC(=O)c2ccco2)sc2cccc(F)c21	0	-10	-6	-3	0	4.9*	4
C=CCc1c(C)c(C#N)c2nc3ccccc3n2c1NCCN(C)C	0	6	-4	0	-3	0	/
COc1cccc(-c2cc3c(-n4cccc4)ncnc3o2)c1	0	-11	-5	1	-1	5.5*	2
O=C1c2ccc3c4c(ccc(c24)C(=O)N1c1cccc(O)c1)C(=O)N(c1cccc(O)c1)C3=O	-1	-6	-1	3	-2	9.5*	7.1*
Nc1ccc(-c2nc3ncccc3o2)c(Cl)c1	-1	2	-2	-10	0	6.0*	5.2*
Cc1oc2c(C)c3oc(=O)c(CC(=O)N[C@@H](CCCNC(N)=O)C(=O)O)c(C)c3cc2c1C	-1	3	2	-1	-4	4.9*	2
Cc1c(C(=O)N2CCCCC2)c(S(=O)(=O)N2c3ccccc3CC2C)c(C)n1C (stereo unspecified)	-2	2	8	1	0	0	/
O=C(NC(=S)NCCCN1CCOCC1)c1ccco1	-1	-8	-10	-2	-4	5.8*	3

High-throughput results deposited in PubChem BioAssay by The Scripps Research Institute Molecular Screening Center.
